Source: ChEMBL document CHEMBL1140214, “Antitumor activity of new substituted 3-(5-imidazo[2,1-b]thiazolylmethylene)-2-indolinones and 3-(5-imidazo[2,1-b]thiadiazolylmethylene)-2-indolinones: selectivity against colon tumor cells and effect on cell cycle-related events” (2008)

Key:
Leukemia cell = test: Antitumor activity against human Leukemia cells after 48 hrs by SRB assay; assay type: functional; conditions: for TGI: read-out: pTGI (converted)
Outline: (§1)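 NCI 60-cell panel two-stage screen: a single-dose pass at 10^-5 M, then five-dose testing for active compounds. Compounds were dissolved in DMSO and tested at five 10-fold dilutions, the highest 10^-4 M (10^-3 M in some cases). Results are given as the negative log molar concentration at three end points: pGI50, pTGI (total growth inhibition) and pLC50. Means are panel-subtype averages.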

NSCLC = test: Antitumor activity against human NSCLC cells after 48 hrs by SRB assay; assay type: functional; conditions: for GI50 / TGI / LC50: Homo sapiens, NSCLC, 48 h; for TGI: read-out: pTGI (converted); outline: as §1
[1] = Antitumor activity against human Colon cancer cells after 48 hrs by SRB assay; assay type: functional, Cancer cell lines; conditions: for GI50 / TGI / LC50 (50% lethal concentration): Homo sapiens, Cancer cell lines, 48 h; for TGI: read-out: pTGI (converted); outline: as §1
[2] = Antitumor activity against human CNS cancer cells after 48 hrs by SRB assay; assay type: functional, Cancer cell lines; conditions: for TGI: read-out: pTGI (converted); outline: as §1
Melanoma cell = test: Antitumor activity against human Melanoma cells after 48 hrs by SRB assay; assay type: functional; conditions: for TGI: read-out: pTGI (converted); for CC50: read-out: pLC50 (the source's name) (converted); outline: as §1
[3] = Antitumor activity against human ovarian cancer cells after 48 hrs by SRB assay; assay type: functional, Cancer cell lines; conditions: for GI50 / TGI / LC50 (concentration killing 50% of cells): Homo sapiens, Cancer cell lines, 48 h; for TGI: read-out: pTGI (converted); outline: as §1
[4] = Antitumor activity against human renal cancer cells after 48 hrs by SRB assay; assay type: functional, Cancer cell lines; conditions: for GI50 / TGI / LC50 (concentration killing 50% of cells): Homo sapiens, Cancer cell lines, 48 h; for TGI: read-out: pTGI (converted); outline: as §1
[5] = Antitumor activity against human prostate cancer cells after 48 hrs by SRB assay; assay type: functional, Cancer cell lines; conditions: for GI50 / TGI / LC50: Homo sapiens, Cancer cell lines, 48 h; for TGI: read-out: pTGI (converted); outline: as §1
[6] = Antitumor activity against human Breast cancer cells after 48 hrs by SRB assay; assay type: functional, Cancer cell lines; conditions: for GI50 / TGI / LC50: Homo sapiens, Cancer cell lines, 48 h; for TGI: read-out: pTGI (converted); outline: as §1
[7] = Homo sapiens, Leukemia cell, 48 h
[8] = Homo sapiens, Cancer cell lines, 48 h, read-out: pGI50 (converted)
[9] = Homo sapiens, Cancer cell lines, 48 h
[10] = Homo sapiens, Melanoma cell, 48 h, read-out: pGI50 (converted)
[11] = Homo sapiens, Melanoma cell, 48 h

Row | SMILES | GI (Leukemia cell) | GI50 (Leukemia cell; [7]) | TGI (Leukemia cell; [7]) | GI (NSCLC) | GI50 (NSCLC) | TGI (NSCLC) | GI [1] | GI50 [1] | GI50 [2] | GI50 [2, 8] | GI50 (Melanoma cell) | GI50 (Melanoma cell; [10]) | GI [3] | GI50 [3] | GI [4] | GI50 [4] | GI [5] | GI50 [5] | GI [6] | GI50 [6] | further results
1 | Cc1cn2c(/C=C3/C(=O)Nc4ccc(F)cc43)c(C)nc2s1 | 4.57 µM | 4.57 µM | 23.4 µM | 8.13 µM | 8.13 µM | 42.7 µM | 2.4 µM | 2.4 µM | 6.03 µM | 6.03 µM | 6.31 µM | 6.31 µM | 7.24 µM | 7.24 µM | 11.48 µM | 11.5 µM | 9.55 µM | 9.55 µM | 4.47 µM | 4.47 µM | TGI [1]: 40.7 µM; TGI [2, 9]: 33.1 µM; TGI (Melanoma cell; [11]): 35.5 µM; TGI [3]: 44.7 µM; TGI [4]: 40.7 µM; TGI [5]: 40.7 µM; TGI [6]: 23.4 µM
2 | Cc1nn2c(/C=C3/C(=O)Nc4ccccc43)c(C)nc2s1 | 16.22 µM | 16.2 µM |  | 38.9 µM | 38.9 µM |  | 9.33 µM | 9.33 µM | 48.98 µM | 49 µM | 45.71 µM | 45.7 µM | 50.12 µM | 50.1 µM | 61.66 µM | 61.7 µM | 47.86 µM | 47.9 µM | 22.91 µM | 22.9 µM | 
3 | Cc1nn2c(/C=C3/C(=O)Nc4ccc(Cl)cc43)c(C)nc2s1 | 14.13 µM | 14.1 µM | 81.3 µM | 53.7 µM | 53.7 µM | 89.1 µM | 14.13 µM | 14.1 µM | 29.51 µM | 29.5 µM | 41.69 µM | 41.7 µM | 52.48 µM | 52.5 µM | 56.23 µM | 56.2 µM | 43.65 µM | 43.7 µM | 28.18 µM | 28.2 µM | TGI [2, 9]: 97.7 µM; TGI (Melanoma cell; [11]): 97.7 µM; TGI [6]: 83.2 µM
4 | Cc1cn2c(/C=C3/C(=O)Nc4ccccc43)c(-c3ccc(Cl)cc3)nc2s1 | 18.2 µM | 18.2 µM | 44.7 µM | 8.13 µM | 8.13 µM | 17.8 µM | 10.23 µM | 10.2 µM | 6.76 µM | 6.76 µM | 9.55 µM | 9.55 µM | 10 µM | 10 µM | 3.31 µM | 3.31 µM | 9.77 µM | 9.77 µM | 6.46 µM | 6.46 µM | LC50 (NSCLC): 38 µM; LC50 (50% lethal concentration) [1]: 38.9 µM; TGI [1]: 21.4 µM; LC50 [2, 9]: 30.2 µM; TGI [2, 9]: 15.1 µM; CC50 (Melanoma cell; [11]): 32.4 µM; TGI (Melanoma cell; [11]): 19.1 µM; LC50 (concentration killing 50% of cells) [3]: 39.8 µM; TGI [3]: 20.4 µM; LC50 (concentration killing 50% of cells) [4]: 33.1 µM; TGI [4]: 18.6 µM; LC50 [5]: 28.8 µM; TGI [5]: 17 µM; LC50 [6]: 35.5 µM; TGI [6]: 17.8 µM
5 | Cc1cn2c(/C=C3/C(=O)Nc4ccc(O)cc43)c(-c3ccc(Cl)cc3)nc2s1 | 12.59 µM | 12.6 µM | 38.9 µM | 16.6 µM | 16.6 µM | 55 µM | 24.55 µM | 24.5 µM | 13.18 µM | 13.2 µM | 15.14 µM | 15.1 µM | 13.8 µM | 13.8 µM | 15.14 µM | 15.1 µM | 15.14 µM | 15.1 µM | 15.85 µM | 15.8 µM | LC50 (concentration killing 50% of cells) (Leukemia cell; [7]): 95.5 µM; LC50 (NSCLC): 91.2 µM; TGI [1]: 75.9 µM; LC50 [2, 9]: 81.3 µM; TGI [2, 9]: 35.5 µM; CC50 (Melanoma cell; [11]): 89.1 µM; TGI (Melanoma cell; [11]): 57.5 µM; LC50 (concentration killing 50% of cells) [3]: 89.1 µM; TGI [3]: 44.7 µM; LC50 (concentration killing 50% of cells) [4]: 87.1 µM; TGI [4]: 50.1 µM; LC50 [5]: 79.4 µM; TGI [5]: 50.1 µM; LC50 [6]: 95.5 µM; TGI [6]: 56.2 µM
6 | Cc1ccc(-c2nc3sc(C)cn3c2/C=C2/C(=O)Nc3ccc(Cl)cc32)cc1 | 22.91 µM | 22.9 µM | 72.4 µM | 13.49 µM | 13.5 µM | 37.2 µM | 18.62 µM | 18.6 µM | 6.61 µM | 6.61 µM | 14.79 µM | 14.8 µM | 14.45 µM | 14.5 µM | 12.59 µM | 12.6 µM | 22.39 µM | 22.4 µM | 12.59 µM | 12.6 µM | LC50 (NSCLC): 69.2 µM; LC50 (50% lethal concentration) [1]: 79.4 µM; TGI [1]: 43.7 µM; LC50 [2, 9]: 55 µM; TGI [2, 9]: 20.4 µM; CC50 (Melanoma cell; [11]): 66.1 µM; TGI (Melanoma cell; [11]): 31.6 µM; LC50 (concentration killing 50% of cells) [3]: 74.1 µM; TGI [3]: 34.7 µM; LC50 (concentration killing 50% of cells) [4]: 64.6 µM; TGI [4]: 32.4 µM; TGI [5]: 55 µM; LC50 [6]: 75.9 µM; TGI [6]: 38.9 µM
7 | Cc1cn2c(/C=C3/C(=O)N(C)c4ccc(O)cc43)c(C)nc2s1 | 3.39 µM | 3.39 µM | 27.5 µM | 12.88 µM | 12.9 µM | 67.6 µM | 3.89 µM | 3.89 µM | 4.57 µM | 4.57 µM | 7.41 µM | 7.41 µM | 9.12 µM | 9.12 µM | 13.18 µM | 13.2 µM | 12.59 µM | 12.6 µM | 4.57 µM | 4.57 µM | TGI [1]: 56.2 µM; TGI [2, 9]: 37.2 µM; TGI (Melanoma cell; [11]): 63.1 µM; TGI [3]: 52.5 µM; TGI [4]: 85.1 µM; TGI [6]: 38 µM
